mIAP activ – activators of mouse IAP, primary screen, biochemical, luminescence, uHTS; intestinal alkaline phosphatase [Mus musculus]; muIAP, CDP-Star luminescence, 30 min; hits give high values; 1 = vehicle-only enzyme signal, 0 = enzyme-free wells; activation factor at 10 µM; 0.24% of 330,000 active;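 active = activation factor of at least 2 at 20 µM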
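Assay system: mouse IAP enzyme; Reagent: CDP-Star chemiluminescent phosphatase substrate; Compound: DMSO-dissolved test compounds; Incubation: 30 min, room temperature; Technique: luminescence from enzymatic CDP-Star hydrolysis; Controls: DMSO-only wells and no-enzyme negative control.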
hIAP act – human IAP activators, primary screen, biochemical, luminescence, uHTS. Intestinal-type alkaline phosphatase (Homo sapiens), P09923. purified human IAP, CDP-Star luminescence, 30 min; hits give high values; 1 = vehicle-only enzyme, 0 = enzyme-free background. activation factor at 10 µM. 0.16% of 330,000 active. AID 2524, 2010;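 active = activation factor of the enzyme at least 2-fold when tested at 20 µM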
Target sequence (P09923 whole entry, looked up): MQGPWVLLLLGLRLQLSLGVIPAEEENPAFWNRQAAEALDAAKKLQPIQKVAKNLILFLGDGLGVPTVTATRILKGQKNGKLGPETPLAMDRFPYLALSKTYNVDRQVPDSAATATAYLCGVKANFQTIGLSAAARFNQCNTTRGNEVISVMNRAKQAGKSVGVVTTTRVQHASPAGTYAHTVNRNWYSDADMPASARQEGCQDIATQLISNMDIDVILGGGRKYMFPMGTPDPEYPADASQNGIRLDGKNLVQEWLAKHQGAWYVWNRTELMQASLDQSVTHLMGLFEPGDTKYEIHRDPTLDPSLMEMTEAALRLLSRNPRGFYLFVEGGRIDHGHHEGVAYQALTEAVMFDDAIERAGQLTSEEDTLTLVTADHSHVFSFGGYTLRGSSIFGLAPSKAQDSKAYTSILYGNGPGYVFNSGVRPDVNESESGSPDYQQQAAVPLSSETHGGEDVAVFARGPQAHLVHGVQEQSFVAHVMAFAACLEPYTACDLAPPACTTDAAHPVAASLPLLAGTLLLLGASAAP
bIAP inh – bovine intestinal alkaline phosphatase inhibitors, primary screen, selectivity assay for TNAP inhibitor project, biochemical, bovine IAP, CDP-star luminescence; inhibition, % at 20 µM; purified bovine IAP, 30 min; alkaline phosphatase, intestinal [Bos taurus]; 190,000 tested, under 10 active; AID 1019, 2008;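 active = over 50% inhibition of intestinal alkaline phosphatase at 20 µM in the single-dose screen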
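System: Purified bovine intestinal alkaline phosphatase (IAP) enzyme | Input: IAP diluted 1/65,000,000 in the well | Also added: CDP-star chemiluminescent phosphatase substrate, 30 µM final | Dosing: 20 µM single dose | Times: Enzyme reaction for 30 min at room temperature | Detection: Luminescence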
hIAP inh – human IAP inhibitors, primary screen, biochemical, luminescence, uHTS; 0.12% of 330,000 active; inhibition, % at 10 µM; Intestinal-type alkaline phosphatase (Homo sapiens), P09923; purified IAP, CDP-Star luminescence, 30 min;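 active = inhibition reaching a set limit with compound at 10 µM in the primary screen, cut at about 35% in these data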;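 note: plate controls were DMSO wells with enzyme for no effect and no-enzyme buffer wells for full effect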
bIAP act – bovine intestinal alkaline phosphatase activators, primary screen, biochemical, bovine IAP, CDP-star luminescence; purified bovine IAP, 30 min; hits give high values; fold of DMSO-control signal, blank-subtracted; activation factor at 20 µM; 0.17% of 200,000 active; AID 1016, 2008;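 active = activation factor of 2 or more at 20 µM, a signal rise over negative controls twice the positive control's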
mIAP block – inhibitors of mouse IAP, primary screen, biochemical, luminescence, uHTS; 0.2% of 330,000 active; inhibition, % at 10 µM; purified mouse IAP, CDP-Star luminescence, 30 min; intestinal alkaline phosphatase [Mus musculus]; AID 2806, 2010;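 active = inhibition of at least 40% at 10 µM in the primary screen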;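 note: plate controls were DMSO with enzyme for no effect and no enzyme wells for full effect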
mIAP inh confirm – inhibitors of mouse IAP, confirmation, biochemical, luminescence, single concentration. inhibition, % at 10 µM. purified mouse IAP, CDP-Star luminescence, 30 min. AID 434971, 2010. 4.7% of 11,000 active. shares compounds with mIAP block;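 active = inhibition of at least 40% at 10 µM in either of the two replicates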;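 note: plate controls were DMSO wells with enzyme for no effect and buffer wells lacking enzyme for full effect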
Starred values were filed as active, the others as inactive; i = inactive; nt = no result given. Rows were chosen to be rich in hits. Some 0.79% of all compounds tested hit in one or more screens of this group.

SMILES | mIAP activ | hIAP act | bIAP inh | hIAP inh | bIAP act | mIAP block | mIAP inh confirm
Cc1nc(CNS(=O)(=O)c2ccc(F)cc2)cs1 | 1.1 | 1 | nt | 0 | nt | -8 | nt
COc1ccccc1CNC(=O)CCNS(=O)(=O)c1ccc2[nH]c(=O)oc2c1 | 0.59 | 1 | nt | 0 | nt | 41* | 75*
O=C1c2ccccc2-c2onc3c(N4CCN(CCO)CC4)cc(N4CCN(C(=O)c5ccco5)CC4)c1c23 | 0.97 | 0.84 | nt | 16 | nt | 3 | nt
Cc1ccc2[nH]c(=O)c(C(c3nnnn3CC3CCCO3)N3CCCc4ccccc43)cc2c1 (stereo unspecified) | 0.5 | 1 | 10 | -4 | 0.9 | 50* | 60*
CCCCc1c(O)c2cccc3c2n(c1=O)CCC3 | 1.1 | 1.2 | nt | -19 | nt | -7 | nt
O=C1/C(=C/c2ccc(F)cc2)SC(=S)N1N1CCOCC1 | 0.96 | 0.88 | nt | 12 | nt | 4 | nt
COc1ccc(CN2CCC(C(=O)c3ccc(Cl)cc3)CC2)cc1 | 0.95 | 1.2 | nt | -22 | nt | 5 | nt
COc1ccc(C(CC(=O)Nc2ccccc2OC)n2cccc2)cc1 (stereo unspecified) | 1 | 1 | 11 | -5 | 0.9 | 0 | nt
O=C(CN1C(=O)/C(=C/c2ccccc2)SC1=S)NNC(=O)c1ccccc1O | 0.59 | 1.6 | -3 | -58 | 1 | 41* | 43*
Cc1ccc(-c2nnc(SCC(=O)NCC3CCCO3)nc2-c2ccc(C)cc2)cc1 (stereo unspecified) | 0.85 | 1 | nt | -4 | nt | 15 | nt
CCOC1=C/C(=C/c2c(N)n3nc(CC(=O)N4CCCCC4)sc3nc2=O)C=CC1=O | 0.9 | 0.78 | nt | 22 | nt | 10 | nt
O=C(Nc1ncccn1)C1CCCCC1 | 1.2 | 1.1 | 4 | -13 | 1 | -18 | nt
COc1cc(CNCc2ccccn2)ccc1OCC(N)=O | 1.1 | 1 | -2 | -2 | 1 | -10 | nt
CC(=O)Nc1ccc(S(=O)(=O)Nc2nc3ccccc3nc2Nc2ccc(C(=O)O)c(O)c2)cc1 | 0.58 | 0.99 | nt | 0 | nt | 42* | 50*
CN1CCN(S(=O)(=O)c2ccc3[nH]c(=O)oc3c2)CC1 | 0.57 | 0.86 | 19 | 14 | 0.8 | 43* | 59*
Cc1ccc(-c2cc(C(=O)N/N=C/c3cccnc3)n[nH]2)o1 | 0.91 | 1.2 | 0 | -23 | 1 | 9 | nt
CC(C)Oc1ccccc1/C=N/n1nnnc1N | 1.1 | 1.2 | nt | -16 | nt | -6 | nt
O=C(N/N=C/c1ccc([N+](=O)[O-])o1)c1ccccc1NS(=O)(=O)c1cccs1 | 0.47 | 1.2 | nt | -17 | nt | 53* | 62*
CCC(=O)NNc1ncnc2c1cnn2-c1cccc(C)c1 | 0.93 | 1.6 | -31 | -56 | 1.3 | 8 | nt
COc1cccc(/C=C2/SC(=S)N(CC(=O)NNC(=O)c3ccccc3O)C2=O)c1 | 0.75 | 2 | nt | -97 | nt | 25 | nt
CC(C)NC(=O)N(C)C[C@H]1Oc2ccc(NS(=O)(=O)c3ccccc3)cc2C(=O)N([C@H](C)CO)C[C@@H]1C | 0.91 | 1.2 | nt | -18 | nt | 9 | nt
NC(=O)c1sc2nc(-c3ccco3)ccc2c1N | 0.56 | 1.1 | 6 | -5 | 0.9 | 44* | 52*
O=C(CCN1C(=O)/C(=C\c2ccco2)SC1=S)Nc1ccc(C(=O)O)c(O)c1 | 0.44 | 1.2 | nt | -16 | nt | 56* | 76*
CC(C)OC(=O)NCCOC(=O)Nc1cccc(Cl)c1 | 2* | 1.1 | 14 | -9 | 0.9 | -103 | -112
Cc1ccccc1NC(=S)NCCC(c1ccccc1)c1ccccc1 | 3.7* | 1 | -10 | -1 | 1.1 | -269 | -96
CCOC(=O)c1ccc(N2CCN(c3ccccc3F)CC2)c(NC(=O)Nc2ccccc2)c1 | 6.6* | 1.4 | 3 | -42 | 1 | i | -214

Bioassay records from PubChem.
